Reference: ChEMBL document CHEMBL4359883, “4(1H)-quinolone derivatives overcome acquired resistance to anti-microtubule agents by targeting the colchicine site of β-tubulin” (Eur J Med Chem, 2019)
Each block holds one compound with its values, some of them ahead of it. Calls of active or inactive are those of the source. No cut-off for these calls is given here.

How the values were obtained:
[1] = test system: NCI-H1975; experiment: Antiproliferative activity against human NCI-H1975 cells assessed as reduction in cell viability after 72 hrs by MTS assay; assay type: functional, cell-based; conditions: NCI-H1975, 72 h
Summary of the method: (§1)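 Cells plated at 2000/well, cultured overnight, then exposed to a range of compound concentrations for 72 h. MTS reagent added for 1–4 h at 37 °C and absorbance read at 490 nm. Cultured in RPMI 1640 or DMEM with 10% heat-inactivated FBS under 5% CO2. Data are the mean of three determinations.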

[2] = biological target: T1, Tubulin alpha (Homo sapiens) (UniProt P0DPH7+P68366+Q71U36+P68363+Q9BQE3+Q6PEY2+A6NHL2+Q9NY65); experiment: Induction of microtubule depolymerization in human CL1-0 cells assessed as increase in alpha tubulin soluble form by immunoblot analysis; assay type: cell-based
Summary of the method: (§2)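 Lysate spun at 16,000 rpm for 15 min at room temperature. Soluble (monomer) and particulate (polymer) fractions immunoblotted for α-tubulin.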

[3] = biological target: T1, Tubulin alpha (Homo sapiens); experiment: Induction of microtubule depolymerization in human NCI-H1975 cells assessed as increase in alpha tubulin soluble form by immunoblot analysis; assay type: cell-based; summary of the method: as §2
[4] = biological target: Tubulin (Sus scrofa) (UniProt P02554+P02550); experiment: Inhibition of porcine tubulin at 5 uM in presence of GTP measured every minute for 1 hr by microplate reader analysis; assay type: protein assay
Chain of Tubulin (Sus scrofa) (P02550 whole entry, looked up, the tested form may be a part): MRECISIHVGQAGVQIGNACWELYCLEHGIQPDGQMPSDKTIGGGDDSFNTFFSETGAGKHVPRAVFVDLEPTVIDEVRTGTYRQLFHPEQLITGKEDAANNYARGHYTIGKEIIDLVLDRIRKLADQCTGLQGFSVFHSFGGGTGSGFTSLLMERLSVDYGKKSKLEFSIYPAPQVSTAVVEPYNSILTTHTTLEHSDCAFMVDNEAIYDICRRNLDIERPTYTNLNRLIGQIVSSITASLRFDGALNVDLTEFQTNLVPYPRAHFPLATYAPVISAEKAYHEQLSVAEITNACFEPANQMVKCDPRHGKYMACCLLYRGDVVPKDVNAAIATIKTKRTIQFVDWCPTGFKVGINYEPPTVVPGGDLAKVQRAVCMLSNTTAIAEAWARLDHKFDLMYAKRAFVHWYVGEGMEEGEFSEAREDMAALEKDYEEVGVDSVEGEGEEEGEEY
Chain of Tubulin (Sus scrofa) (P02554 whole entry, looked up, the tested form may be a part): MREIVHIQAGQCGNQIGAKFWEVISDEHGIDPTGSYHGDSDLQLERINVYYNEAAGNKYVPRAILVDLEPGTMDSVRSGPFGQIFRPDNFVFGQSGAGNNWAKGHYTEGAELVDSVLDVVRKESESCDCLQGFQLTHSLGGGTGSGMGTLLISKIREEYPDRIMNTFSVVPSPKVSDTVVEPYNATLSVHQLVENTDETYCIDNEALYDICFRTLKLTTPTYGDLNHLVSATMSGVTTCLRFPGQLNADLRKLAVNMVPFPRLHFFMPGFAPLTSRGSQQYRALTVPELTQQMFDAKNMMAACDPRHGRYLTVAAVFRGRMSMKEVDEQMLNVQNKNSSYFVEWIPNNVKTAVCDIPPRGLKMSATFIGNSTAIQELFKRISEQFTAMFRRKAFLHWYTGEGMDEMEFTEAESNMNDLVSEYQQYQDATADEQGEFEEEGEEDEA

[5] = biological target: T2, Tubulin (Homo sapiens) (UniProt P68371+Q9H4B7+P0DPH7+P68366+Q13509+Q71U36+P04350+Q3ZCM7+P07437+P68363+Q9BQE3+Q6PEY2+Q13885+Q9BVA1+Q9BUF5); experiment: Binding affinity to tubulin (unknown origin) assessed as increase in Beta-col fragment production at 100 uM after 30 mins by coomassie brilliant blue staining based trypsin proteolysis assay; assay type: protein-complex assay
Summary of the method: (§3)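 Tubulin (1 mg/mL) preincubated with 100 µM compound for 30 min at 30 °C in 0.1 M MES, 1 mM MgCl2, 1 mM EGTA, pH 6.9. Trypsin added at 25 µg/mL (1:40 w/w) for 10 min on ice. Fragments resolved on 15% SDS-PAGE, stained with Coomassie and quantified by densitometry.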

[6] = test system: KB; experiment: Antiproliferative activity against human KB cells assessed as reduction in cell viability after 72 hrs by MTS assay; assay type: functional, cell-based; summary of the method: as §1
[7] = test system: CCRF-CEM; experiment: Antiproliferative activity against human CCRF-CEM cells assessed as reduction in cell viability after 72 hrs by MTS assay; assay type: functional, cell-based; summary of the method: as §1
[8] = biological target: T2, Tubulin (Homo sapiens); experiment: Binding affinity to tubulin (unknown origin) assessed as reduction in Beta-colfragment production at 100 uM after 30 mins by coomassie brilliant blue staining based trypsin proteolysis assay; assay type: protein-complex assay; summary of the method: as §3
[9] = biological target: T2, Tubulin (Homo sapiens); experiment: Binding affinity to tubulin (unknown origin) assessed as reduction in alpha-N fragment production at 100 uM after 30 mins by coomassie brilliant blue staining based trypsin proteolysis assay; assay type: protein-complex assay; summary of the method: as §3
[10] = biological target: T2, Tubulin (Homo sapiens); experiment: Binding affinity to tubulin (unknown origin) assessed as reduction in alpha-C fragment production at 100 uM after 30 mins by coomassie brilliant blue staining based trypsin proteolysis assay; assay type: protein-complex assay; summary of the method: as §3
[11] = Antiproliferative activity against human KBtax cells assessed as reduction in cell viability after 72 hrs by MTS assay; assay type: functional, cell-based; summary of the method: as §1
[12] = Selectivity index, ratio of IC50 for human KBtax cells to IC50 for human KB cells; assay type: functional
[13] = Antiproliferative activity against human KB/VCR cells assessed as reduction in cell viability after 72 hrs by MTS assay; assay type: functional, cell-based; summary of the method: as §1
[14] = Selectivity index, ratio of IC50 for human KB/VCR cells to IC50 for human KB cells; assay type: functional
[15] = Antiproliferative activity against human CCRF-CEM/VBL cells assessed as reduction in cell viability after 72 hrs by MTS assay; assay type: functional, cell-based; summary of the method: as §1
[16] = Selectivity index, ratio of IC50 for human CCRF-CEM/VBL cells to IC50 for human CCRF-CEM cells; assay type: functional
[17] = Antitumour activity against human KBtax cells xenografted in Balb/c mouse assessed as reduction in tumour size at 15 mg/kg, ip administered 3 times per week and measured after 21 days (reference value: 1109 +/- 128.3 mm3); assay type: functional
[18] = Toxicity in Balb/c mouse xenografted with human KBtax cells assessed as serum AST level at 15 mg/kg, ip administered 3 times per week and measured after 21 days (reference value: 94.2 +/- 12.5 IU/L); assay type: organism-based; conditions: in vivo, 504 h
[19] = Toxicity in Balb/c mouse xenografted with human KBtax cells assessed as serum BUN level at 15 mg/kg, ip administered 3 times per week and measured after 21 days (reference value: 17.8 +/-1.1 mg/dl); assay type: organism-based; conditions: in vivo, 504 h
[20] = Toxicity in Balb/c mouse xenografted with human KBtax cells assessed as serum creatinine level at 15 mg/kg, ip administered 3 times per week and measured after 21 days (reference value: 0.22 +/- 0.02 mg/dl); assay type: organism-based; conditions: in vivo, 504 h
[21] = Toxicity in Balb/c mouse xenografted with human NCI-H1975 cells assessed as effect on body mass at 4 to 8 mg/kg, ip administered 3 times per week for 25 days; assay type: organism-based; conditions: in vivo, 600 h
Summary of the method: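 H1975 cells (2 × 10^6) injected subcutaneously into right flank of 6-week-old BALB/c nude mice; established tumors treated intraperitoneally with 4 or 8 mg/kg compound in DMSO, or DMSO, three times a week for 25 days (n = 6 per group). Body mass recorded before each injection.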

[22] = Toxicity in Balb/c mouse xenografted with human NCI-H1975 cells assessed as serum ALT level at 4 mg/kg, ip administered 3 times per week for 25 days (reference value: 36.6 +/- 5.9 IU/L); assay type: organism-based; conditions: in vivo, 600 h
[23] = Toxicity in Balb/c mouse xenografted with human NCI-H1975 cells assessed as serum ALT level at 8 mg/kg, ip administered 3 times per week for 25 days (reference value: 36.6 +/- 5.9 IU/L); assay type: organism-based; conditions: in vivo, 600 h
[24] = Toxicity in Balb/c mouse xenografted with human NCI-H1975 cells assessed as serum AST level at 4 mg/kg, ip administered 3 times per week for 25 days (reference value: 122 +/- 14.5 IU/L); assay type: organism-based; conditions: in vivo, 600 h
[25] = Toxicity in Balb/c mouse xenografted with human NCI-H1975 cells assessed as serum AST level at 8 mg/kg, ip administered 3 times per week for 25 days (reference value: 122 +/- 14.5 IU/L); assay type: organism-based; conditions: in vivo, 600 h
[26] = Toxicity in Balb/c mouse xenografted with human NCI-H1975 cells assessed as serum BUN level at 4 mg/kg, ip administered 3 times per week for 25 days (reference value: 18.5 +/- 1.6 mg/dl); assay type: organism-based; conditions: in vivo, 600 h
[27] = Toxicity in Balb/c mouse xenografted with human NCI-H1975 cells assessed as serum BUN level at 8 mg/kg, ip administered 3 times per week for 25 days (reference value: 18.5 +/- 1.6 mg/dl); assay type: organism-based; conditions: in vivo, 600 h
[28] = Toxicity in Balb/c mouse xenografted with human NCI-H1975 cells assessed as serum creatinine level at 4 mg/kg, ip administered 3 times per week for 25 days (reference value: 0.14 +/- 0.02 mg/dl); assay type: organism-based; conditions: in vivo, 600 h
[29] = Toxicity in Balb/c mouse xenografted with human NCI-H1975 cells assessed as serum creatinine level at 8 mg/kg, ip administered 3 times per week for 25 days (reference value: 0.14 +/- 0.02 mg/dl); assay type: organism-based; conditions: in vivo, 600 h
[30] = Induction of apoptosis in human NHFB cells assessed as PARP cleavage at 40 nM after 24 to 72 hrs by immunoblotting analysis; assay type: cell-based; conditions: 0.04 µM
[31] = Induction of apoptosis in human NHFB cells assessed as cleaved caspase 3 expression at 40 nM after 24 to 72 hrs by immunoblotting analysis; assay type: cell-based; conditions: 0.04 µM
[32] = Induction of apoptosis in human NHFB cells assessed as cytochrome c release at 40 to 80 nM after 24 hrs by immunoblotting analysis; assay type: cell-based; conditions: 0.08 µM
[33] = Cell cycle arrest in human NHFB cells assessed as effect on cell population at sub-G1 phase at 40 to 80 nM after 24 hrs by propidium iodide-staining based flow cytometry; assay type: ADME; conditions: 0.08 µM
Summary of the method: (§4)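 Cells treated for 24 h, then trypsinized and fixed overnight in ice-cold 70% ethanol. Stained for 30 min with propidium iodide (10 µg/mL) plus RNase (20 µg/mL), and DNA content measured by flow cytometry. Mean ± SD.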

[34] = Cell cycle arrest in human NHFB cells assessed as effect on cell population at G2/M phase at 40 to 80 nM after 24 hrs by propidium iodide-staining based flow cytometry; assay type: ADME; conditions: 0.08 µM; summary of the method: as §4
[35] = biological target: Tubulin; experiment: Binding affinity to tubulin (unknown origin) assessed as dissociation constant by SPR analysis; assay type: protein-complex assay, Homo sapiens
Summary of the method: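 Biotin-tubulin (50 µg/mL) captured on a streptavidin chip to about 3,000 RU, with remaining sites blocked by biocytin and a free flow cell as reference. Compound injected at different concentrations in HBS-EP+ (pH 7.4) at 25 °C. KD obtained from steady-state fitting.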

IC50 [1]: 1950 nM
SMILES: CCOC(=O)c1ccc2[nH]c(-c3cccc(O)c3)cc(=O)c2c1

IC50 [1]: 44 nM
SMILES: CCOC(=O)c1ccc2[nH]c(-c3cccc(OC)c3)cc(=O)c2c1

Activity [2]: Active
Activity [3]: Active
tubulin inhibition call (active/not active) [4]: Active
Activity [5]: Active
SMILES: COC(=O)Nc1nc2cc(C(=O)c3cccs3)ccc2[nH]1

IC50 [6]: 5 nM
IC50 [7]: 3 nM
tubulin inhibition call (active/not active) [4]: Active
Activity [8]: Active
Activity [9]: Active
Activity [10]: Active
SMILES: CC[C@]1(O)C[C@H]2CN(CCc3c([nH]c4ccccc34)[C@@](C(=O)OC)(c3cc4c(cc3OC)N(C=O)[C@H]3[C@@](O)(C(=O)OC)[C@H](OC(C)=O)[C@]5(CC)C=CCN6CC[C@]43[C@@H]65)C2)C1 [VINCRISTINE]
IC50 [11]: 49 nM
Ratio IC50 [12]: 9.8
IC50 [13]: 817 nM
Ratio IC50 [14]: 163
IC50 [15]: 1320 nM
Ratio IC50 [16]: 440

IC50 [1]: 48 nM
SMILES: CC(C)OC(=O)c1ccc2[nH]c(-c3ccccc3)cc(=O)c2c1

SMILES: C/C(=C\c1csc(C)n1)[C@@H]1C[C@@H]2O[C@]2(C)CCC[C@H](C)[C@H](O)[C@@H](C)C(=O)C(C)(C)[C@@H](O)CC(=O)N1 [IXABEPILONE]
IC50 [6]: 8 nM
IC50 [7]: 3 nM
IC50 [11]: 35 nM
Ratio IC50 [12]: 4.3
IC50 [13]: 193 nM
Ratio IC50 [14]: 24
IC50 [15]: 150 nM
Ratio IC50 [16]: 50

IC50 [1]: 780 nM
SMILES: CCOC(=O)c1ccc2[nH]c(-c3cccc(C(F)(F)F)c3)cc(=O)c2c1

IC50 [1]: 2100 nM
SMILES: CCOC(=O)c1ccc2[nH]c(-c3ccc(F)cc3)cc(=O)c2c1

IC50 [7]: 4 nM
Activity [2]: inactive
Activity [3]: inactive
tubulin inhibition call (active/not active) [4]: inactive
SMILES: CC(=O)O[C@H]1C(=O)[C@@]2(C)[C@H]([C@H](OC(=O)c3ccccc3)[C@]3(O)C[C@H](OC(=O)[C@H](O)[C@@H](NC(=O)c4ccccc4)c4ccccc4)C(C)=C1C3(C)C)[C@]1(OC(C)=O)CO[C@@H]1C[C@@H]2O [PACLITAXEL]
IC50 [11]: 101 nM
IC50 [13]: 708 nM
IC50 [15]: 857 nM
Activity [17]: 868.7 mm3
Activity [18]: 102.8 IU/L
Activity [19]: 19 mg/dL
Activity [20]: 0.16 mg/dL

Kd [35]: 13800 nM
SMILES: CCOC(=O)c1ccc2[nH]c(-c3ccccc3)cc(=O)c2c1
Activity [21]: Non-Toxic
Activity [22]: 40.8 IU/L
Activity [23]: 54.2 IU/L
Activity [24]: 138.7 IU/L
Activity [25]: 170.8 IU/L
Activity [26]: 23.2 mg/dL
Activity [27]: 20.9 mg/dL
Activity [28]: 0.26 mg/dL
Activity [29]: 0.17 mg/dL
Activity [30]: Non-Toxic
Activity [31]: Non-Toxic
Activity [32]: Non-Toxic
Activity [33]: Non-Toxic
Activity [34]: Non-Toxic

IC50 [1]: > 5000 nM
SMILES: O=C(O)c1ccc2[nH]c(-c3ccccc3)cc(=O)c2c1

IC50 [1]: 810 nM
SMILES: CCOCc1ccc2[nH]c(-c3ccccc3)cc(=O)c2c1

IC50 [1]: 475 nM
SMILES: CCOC(=O)c1ccc2[nH]c(-c3ccc(O)cc3)cc(=O)c2c1

IC50 [1]: 2200 nM
SMILES: CCOC(=O)c1ccc2[nH]c(-c3ccc(OC)cc3)cc(=O)c2c1

IC50 [1]: 3700 nM
SMILES: CCNC(=O)c1ccc2[nH]c(-c3ccccc3)cc(=O)c2c1

IC50 [1]: 4500 nM
SMILES: CCOC(=O)c1ccc2[nH]c(-c3ccc(Br)cc3)cc(=O)c2c1

IC50 [1]: 207 nM
SMILES: COC(=O)c1ccc2[nH]c(-c3ccccc3)cc(=O)c2c1
